Assay results reported in ChEMBL document CHEMBL1123933, “Specific dopamine D-1 and DA1 properties of 4-(mono- and -dihydroxyphenyl)-1,2,3,4-tetrahydroisoquinoline and its tetrahydrothieno[2,3-c]pyridine analogue” (1987).
The source made the active and inactive calls. No cut-off for these calls is given here.

Assays:
Rattus norvegicus [1] = organism: Rattus norvegicus; assay: Compound was evaluated for the stimulation of rat retinal adenylate cyclase at 0.1 uM dose; type: functional
How it was run: (§1)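 Retinal homogenate, […], incubated 20 min at 30 °C. Stopped with SDS/ATP/cAMP plus [3H]cAMP recovery tracer and 2 min at 85 °C. [32P]cAMP isolated by Salomon column chromatography.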

Rattus norvegicus [2] = organism: Rattus norvegicus; assay: Compound was evaluated for the stimulation of rat retinal adenylate cyclase at 1.0 uM dose; type: functional; how it was run: as §1
Rattus norvegicus [3] = organism: Rattus norvegicus; assay: Compound was evaluated for the stimulation of rat retinal adenylate cyclase at 100.0 uM dose; type: functional; how it was run: as §1
Rattus norvegicus [4] = organism: Rattus norvegicus; assay: Compound was evaluated for the stimulation of rat retinal adenylate cyclase at 10.0 uM dose; type: functional; how it was run: as §1
Canis familiaris = organism: Canis familiaris; assay: Compound was evaluated for the stimulation of canine renal artery; Inactive; type: functional, organism-based; conditions: Canis lupus familiaris
Rattus norvegicus [5] = organism: Rattus norvegicus; assay: Compound was evaluated for the stimulation of rat retinal adenylate cyclase by effect of its alkyl length at 1.0 uM dose; type: functional; how it was run: as §1
Rattus norvegicus [6] = organism: Rattus norvegicus; assay: Compound was evaluated for the stimulation of rat retinal adenylate cyclase by effect of its alkyl length at 10.0 uM dose; type: functional; how it was run: as §1
Rattus norvegicus [7] = organism: Rattus norvegicus; assay: Compound was evaluated for the stimulation of rat retinal adenylate cyclase by effect of its alkyl length at 100.0 uM dose; type: functional; how it was run: as §1
Rattus norvegicus [8] = organism: Rattus norvegicus; assay: Compound was evaluated for the stimulation of rat retinal adenylate cyclase by effect of its alkyl length at 0.1 uM dose; type: functional; how it was run: as §1

Compound | Stimulation (Rattus norvegicus [1]) [%] | Stimulation (Rattus norvegicus [2]) [%] | Stimulation (Rattus norvegicus [3]) [%] | Stimulation (Rattus norvegicus [4]) [%] | Activity (Canis familiaris) | Stimulation (Rattus norvegicus [5]) [%] | Stimulation (Rattus norvegicus [6]) [%] | Stimulation (Rattus norvegicus [7]) [%] | Stimulation (Rattus norvegicus [8]) [%]
NCCc1ccc(O)c(O)c1 [DOPAMINE] | 25.7 | 116.2 | 295.3 | 209.8 |  |  |  |  | 
Oc1cccc(C2CNCc3ccccc32)c1 (stereo not given) |  | 21 | 81 | 47 | inactive |  |  |  | 
CCCN1Cc2ccccc2C(c2ccc(O)c(O)c2)C1 (stereo not given) |  |  |  |  |  | -7.7 | 11.8 | 46.4 | 
Oc1ccc(C2CNCCc3c2cc(O)c(O)c3Cl)cc1 (stereo not given) [FENOLDOPAM] | 165.1 | 176 | 246 | 201.4 |  |  |  |  | 
Oc1ccc(C2CNCc3sccc32)cc1O (stereo not given) | 70.4 | 160.2 | 207 | 188.6 |  |  |  |  | 
CN1Cc2ccccc2C(c2ccc(O)c(O)c2)C1 (stereo not given) |  |  |  |  |  | 46.5 | 122.6 | 144.9 | -1.7
Oc1ccc(C2CNCc3ccccc32)cc1O (stereo not given) | 23.6 | 89.6 | 198.8 | 152.7 |  | 87.7 | 188 | 288.8 | 11.5
CCN1Cc2ccccc2C(c2ccc(O)c(O)c2)C1 (stereo not given) |  |  |  |  |  | -1 | 42.7 | 94.1 | -8.8
